Where two headings read alike, the source gives them in different places.

Data set [1] is described as follows: in vitro. The note with it: human.
Data set [2] is described as follows: in vitro. The note with it: human. The source holds these as a separate data set.
In data set [3] the test system is T. brucei bloodstream form (BSF) parasites. Kind of data set: T. brucei growth inhibition. The format is cell-based, Trypanosoma brucei brucei Lister 427. The note with it: Trypanosoma brucei, read-out: T. brucei EC50.
The subject of data set [4] is T. brucei brucei Lister 427. Kind of data set: T. brucei brucei Lister 427 mouse model of infection. The format is in vivo, BALB/C mice. The note with it: treated mice, i.p. for 4 days (8 at 3 and 10 mg/kg).
In data set [5] the test system is AT-rich DNA dodecamer duplex. The note with it: DSC, shift on inhibitor binding; cited from earlier work.
For data set [6] the following is noted: treatment of the second or neurological phase of HAT; no reference given; cited from earlier work.
Data set [7] deals with T. brucei farnesyl diphosphate synthase (TbFPPS) (Trypanosoma brucei, UniProt Q57WF1). Briefly: TbFPPS inhibition, coupled colorimetric assay. The format is biochemical. The note with it: read-out: TbFPPS IC50; duplicate ± SD; highest inhibitor concentration 316 μM.
The target of another data set is T1, human FPPS (Homo sapiens, UniProt P14324).
T1 sequence (P14324 1-419): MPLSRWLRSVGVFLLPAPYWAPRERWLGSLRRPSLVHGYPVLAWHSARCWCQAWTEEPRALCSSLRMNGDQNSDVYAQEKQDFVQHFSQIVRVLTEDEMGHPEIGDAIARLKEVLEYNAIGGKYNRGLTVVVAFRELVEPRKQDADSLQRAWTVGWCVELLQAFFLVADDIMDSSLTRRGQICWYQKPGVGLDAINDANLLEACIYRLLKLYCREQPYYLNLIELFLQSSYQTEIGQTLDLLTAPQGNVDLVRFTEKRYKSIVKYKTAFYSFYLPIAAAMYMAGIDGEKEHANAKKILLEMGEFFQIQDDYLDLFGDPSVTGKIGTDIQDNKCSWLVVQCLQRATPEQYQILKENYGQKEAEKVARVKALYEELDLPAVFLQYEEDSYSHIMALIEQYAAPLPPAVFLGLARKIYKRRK
Kind of data set: Human FPPS inhibition. The format is biochemical. The note with it: read-out: IC50 against human FPPS.

Data set [8] relates to T. brucei k-DNA and nuclear DNA replication. Kind of data set: Visualization of DNA replication. To be noted: EdU click chemistry, 72 h treatment. The format is cell-based, Trypanosoma brucei. The method in brief:
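Bloodstream-form trypanosomes, after 72 h exposure to test compound (DMSO vehicle as control), were pulsed 16 h with EdU, washed in PBS, fixed in cold 100% ethanol and dried. EdU was detected by Cu(I)-catalysed click labelling with Alexa Fluor 488 azide ([…]), and the cells were counterstained with 10 μg/ml DAPI. Nuclear and k-DNA signals were assessed by fluorescence microscopy.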

Broadly, the EC50 is the midpoint of the concentration-response curve. What is called ΔTm is the change in melting temperature against a reference sample. Regarding `N=C(N)c1ccc(OCCCCCOc2ccc(C(=N)N)cc2)cc1` [compound 2, pentamidine], the CC50 at 72 h in “in vitro [1]” and in “in vitro [2]” was less than 400 nM each time. The results for the 50% effective concentration (EC50) in data set [3] (72 h) and in [3] were 5.5 nM and 5 nM, respectively. Moreover, the parasitemia result in data set [4] is on record as “no parasitemia observed”. Further, the thermal shift (ΔTm) in data set [5] is 2.7 °C.

Turning to `Nc1nc(N)nc(Nc2ccc([As]3SCC(CO)S3)cc2)n1` (stereo not shown) [compound 3, melarsoprol], the lethal in patients in [6] is 5-10%.

The IC50 is the midpoint of a concentration-inhibition curve. As for `N=C(N)c1ccc(-c2ccc(-c3ccc(C(=N)N)cc3)o2)cc1` [compound 6], the IC50 (in data set [7]; on human FPPS) was approximately 50000 nM in each case.

In the case of `CC[n+]1c(-c2ccccc2)c2cc(N)ccc2c2ccc(N)cc21` [ethidium bromide], in data set [8], the “k-DNA replication in T. brucei” value is recorded as “completely blocked”.

These data come from article PMC4539249 (ACS infectious diseases, 2015).
